From ChEMBL document CHEMBL3393047, “Pyridine and pyridinone-based factor XIa inhibitors” (Bioorg Med Chem Lett, 2015)

Tests used:
Coagulation factor XI = Coagulation factor XI (Homo sapiens, UniProt P03951); experiment: Inhibition of human coagulation factor 11a after 10 to 120 mins
Plasma = experiment: Anticoagulant activity in human plasma assessed as concentration required to double the activated partial thromboplastin time; type: functional
How it was run: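 In vitro clotting assay run in human plasma; activity read out as the activated partial thromboplastin time, and the value reported as EC2x, the concentration that doubles aPTT.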

Prothrombin = Prothrombin (Homo sapiens, UniProt P00734); experiment: Inhibition of human thrombin
How it was run: (§1)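 Ki determined against purified human enzymes (selectivity panel of serine proteases).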

Coagulation factor VII = target: T1, Coagulation factor VII (Homo sapiens, UniProt P08709); experiment: Inhibition of human coagulation factor 7a; how it was run: as §1
T1 sequence (P08709 whole entry): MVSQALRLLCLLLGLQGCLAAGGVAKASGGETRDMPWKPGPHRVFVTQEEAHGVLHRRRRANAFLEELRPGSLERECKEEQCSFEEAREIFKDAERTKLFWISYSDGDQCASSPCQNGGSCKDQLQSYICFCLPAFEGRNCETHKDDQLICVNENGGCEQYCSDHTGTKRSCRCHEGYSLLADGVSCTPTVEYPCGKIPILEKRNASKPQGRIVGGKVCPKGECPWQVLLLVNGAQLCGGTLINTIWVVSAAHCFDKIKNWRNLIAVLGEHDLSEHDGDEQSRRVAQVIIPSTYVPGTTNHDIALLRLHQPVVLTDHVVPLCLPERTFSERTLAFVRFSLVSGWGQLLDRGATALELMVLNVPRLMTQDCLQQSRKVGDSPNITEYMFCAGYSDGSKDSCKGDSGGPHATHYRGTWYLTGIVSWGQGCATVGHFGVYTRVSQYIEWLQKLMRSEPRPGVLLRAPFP

[1] = target: Urokinase-type plasminogen activator (Homo sapiens, UniProt P00749); experiment: Inhibition of human urokinase; how it was run: as §1
[2] = target: Tissue-type plasminogen activator (Homo sapiens, UniProt P00750); experiment: Inhibition of human TPA; how it was run: as §1
Sequence of Tissue-type plasminogen activator (P00750 whole entry): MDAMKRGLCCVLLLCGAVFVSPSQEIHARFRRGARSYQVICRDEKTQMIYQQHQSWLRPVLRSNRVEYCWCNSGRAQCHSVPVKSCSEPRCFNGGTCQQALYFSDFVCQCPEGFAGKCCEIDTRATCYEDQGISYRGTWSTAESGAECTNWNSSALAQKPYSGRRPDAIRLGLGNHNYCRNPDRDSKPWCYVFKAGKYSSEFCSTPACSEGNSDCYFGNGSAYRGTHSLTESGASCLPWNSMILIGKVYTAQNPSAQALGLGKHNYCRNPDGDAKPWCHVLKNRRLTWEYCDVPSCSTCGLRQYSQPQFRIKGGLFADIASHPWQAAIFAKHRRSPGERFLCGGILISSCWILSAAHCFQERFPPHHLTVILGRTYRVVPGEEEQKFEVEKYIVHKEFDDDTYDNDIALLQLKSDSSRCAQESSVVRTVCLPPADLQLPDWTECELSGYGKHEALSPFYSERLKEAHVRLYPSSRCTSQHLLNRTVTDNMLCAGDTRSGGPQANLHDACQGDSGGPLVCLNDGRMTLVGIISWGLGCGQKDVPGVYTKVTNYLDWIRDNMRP

Trypsin = Trypsin (Homo sapiens, UniProt P07477+P07478+P35030); experiment: Inhibition of human trypsin; type: protein assay; how it was run: as §1
Plasminogen = Plasminogen (Homo sapiens, UniProt P00747); experiment: Inhibition of human plasmin; how it was run: as §1
Sequence of Plasminogen (P00747 97-580 limits assumed): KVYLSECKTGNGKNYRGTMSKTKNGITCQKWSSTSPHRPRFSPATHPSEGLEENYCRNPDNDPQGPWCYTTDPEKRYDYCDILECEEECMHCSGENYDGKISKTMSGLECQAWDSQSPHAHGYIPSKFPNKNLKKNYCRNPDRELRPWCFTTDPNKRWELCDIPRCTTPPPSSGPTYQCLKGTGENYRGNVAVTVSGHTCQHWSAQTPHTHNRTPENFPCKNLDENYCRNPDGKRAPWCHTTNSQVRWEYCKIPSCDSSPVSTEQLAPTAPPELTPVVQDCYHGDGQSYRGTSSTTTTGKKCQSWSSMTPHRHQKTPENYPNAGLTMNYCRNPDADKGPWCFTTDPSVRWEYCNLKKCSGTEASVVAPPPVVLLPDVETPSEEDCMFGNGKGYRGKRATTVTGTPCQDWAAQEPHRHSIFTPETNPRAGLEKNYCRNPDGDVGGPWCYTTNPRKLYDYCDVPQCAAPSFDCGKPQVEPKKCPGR
Sequence of Plasminogen (P00747 581-810 limits assumed): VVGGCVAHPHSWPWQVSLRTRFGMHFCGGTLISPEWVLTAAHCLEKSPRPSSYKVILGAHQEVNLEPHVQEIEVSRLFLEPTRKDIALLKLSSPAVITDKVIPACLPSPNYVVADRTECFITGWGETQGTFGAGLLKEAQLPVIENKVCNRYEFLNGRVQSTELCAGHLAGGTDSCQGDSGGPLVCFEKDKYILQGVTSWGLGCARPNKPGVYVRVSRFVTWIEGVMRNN

[3] = target: Vitamin K-dependent protein C (Homo sapiens, UniProt P04070); experiment: Inhibition of human activated protein C; how it was run: as §1
Sequence of Vitamin K-dependent protein C (P04070 43-197 limits assumed): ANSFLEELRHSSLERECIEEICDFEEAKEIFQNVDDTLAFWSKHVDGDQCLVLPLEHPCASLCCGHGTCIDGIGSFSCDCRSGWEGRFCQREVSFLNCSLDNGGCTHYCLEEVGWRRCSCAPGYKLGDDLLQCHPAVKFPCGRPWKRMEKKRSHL
Sequence of Vitamin K-dependent protein C (P04070 212-461 limits assumed): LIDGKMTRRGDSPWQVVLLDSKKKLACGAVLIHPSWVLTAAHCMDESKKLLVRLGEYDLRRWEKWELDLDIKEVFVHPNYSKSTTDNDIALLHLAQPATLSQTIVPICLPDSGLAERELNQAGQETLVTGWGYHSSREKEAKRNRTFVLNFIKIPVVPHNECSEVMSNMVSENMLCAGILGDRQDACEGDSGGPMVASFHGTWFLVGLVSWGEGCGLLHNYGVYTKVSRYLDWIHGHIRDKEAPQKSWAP

Coagulation factor IX = Coagulation factor IX (Homo sapiens, UniProt P00740); experiment: Inhibition of human coagulation factor 9a; how it was run: as §1
Sequence of Coagulation factor IX (P00740 47-191 limits assumed): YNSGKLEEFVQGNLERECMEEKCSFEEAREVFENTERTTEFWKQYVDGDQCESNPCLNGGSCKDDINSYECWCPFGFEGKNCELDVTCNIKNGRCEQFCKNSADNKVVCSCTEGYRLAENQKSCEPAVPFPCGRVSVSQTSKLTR
Sequence of Coagulation factor IX (P00740 227-461 limits assumed): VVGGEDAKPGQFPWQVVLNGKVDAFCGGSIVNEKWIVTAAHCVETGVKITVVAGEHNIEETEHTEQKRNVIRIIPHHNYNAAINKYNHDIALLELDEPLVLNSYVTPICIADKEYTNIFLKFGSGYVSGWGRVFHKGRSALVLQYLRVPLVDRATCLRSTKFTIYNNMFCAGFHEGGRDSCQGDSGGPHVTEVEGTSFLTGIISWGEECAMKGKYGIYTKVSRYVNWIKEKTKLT

[4] = Inhibition of human chymotrypsin; how it was run: as §1
Plasma kallikrein = Plasma kallikrein (Homo sapiens, UniProt P03952); experiment: Inhibition of human plasma kallikrein; how it was run: as §1
Sequence of Plasma kallikrein (P03952 20-390 limits assumed): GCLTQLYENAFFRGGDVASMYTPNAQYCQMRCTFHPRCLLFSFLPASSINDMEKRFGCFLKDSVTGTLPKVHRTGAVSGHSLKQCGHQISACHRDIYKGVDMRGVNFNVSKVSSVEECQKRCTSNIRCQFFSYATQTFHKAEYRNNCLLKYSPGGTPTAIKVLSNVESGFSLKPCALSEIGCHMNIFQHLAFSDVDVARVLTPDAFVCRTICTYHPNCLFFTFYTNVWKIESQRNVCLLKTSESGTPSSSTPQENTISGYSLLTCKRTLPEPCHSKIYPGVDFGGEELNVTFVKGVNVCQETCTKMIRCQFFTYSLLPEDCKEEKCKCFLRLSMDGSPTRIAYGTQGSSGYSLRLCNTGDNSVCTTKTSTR
Sequence of Plasma kallikrein (P03952 391-638 limits assumed): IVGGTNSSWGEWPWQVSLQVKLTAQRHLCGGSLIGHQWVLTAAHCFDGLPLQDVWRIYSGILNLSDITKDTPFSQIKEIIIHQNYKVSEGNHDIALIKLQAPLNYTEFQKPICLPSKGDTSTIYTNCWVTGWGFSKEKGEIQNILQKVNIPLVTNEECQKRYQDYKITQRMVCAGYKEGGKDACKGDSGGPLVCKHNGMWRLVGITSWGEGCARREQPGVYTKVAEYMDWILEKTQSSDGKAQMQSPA

Coagulation factor X = Coagulation factor X (Homo sapiens, UniProt P00742); experiment: Inhibition of human coagulation factor 10a; how it was run: as §1
Sequence of Coagulation factor X (P00742 41-179 limits assumed): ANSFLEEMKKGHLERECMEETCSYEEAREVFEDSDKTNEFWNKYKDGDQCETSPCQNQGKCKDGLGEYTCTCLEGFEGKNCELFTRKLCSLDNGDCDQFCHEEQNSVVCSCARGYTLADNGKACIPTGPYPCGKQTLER
Sequence of Coagulation factor X (P00742 235-488 limits assumed): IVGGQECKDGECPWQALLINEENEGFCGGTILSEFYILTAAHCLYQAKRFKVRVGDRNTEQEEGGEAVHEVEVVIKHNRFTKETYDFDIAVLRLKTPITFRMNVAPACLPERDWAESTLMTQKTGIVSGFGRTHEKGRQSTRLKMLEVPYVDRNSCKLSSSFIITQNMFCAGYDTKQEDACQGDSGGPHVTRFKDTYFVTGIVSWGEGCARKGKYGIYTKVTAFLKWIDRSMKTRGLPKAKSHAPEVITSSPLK

Sequence of Coagulation factor XI (P03951 19-387 limits assumed): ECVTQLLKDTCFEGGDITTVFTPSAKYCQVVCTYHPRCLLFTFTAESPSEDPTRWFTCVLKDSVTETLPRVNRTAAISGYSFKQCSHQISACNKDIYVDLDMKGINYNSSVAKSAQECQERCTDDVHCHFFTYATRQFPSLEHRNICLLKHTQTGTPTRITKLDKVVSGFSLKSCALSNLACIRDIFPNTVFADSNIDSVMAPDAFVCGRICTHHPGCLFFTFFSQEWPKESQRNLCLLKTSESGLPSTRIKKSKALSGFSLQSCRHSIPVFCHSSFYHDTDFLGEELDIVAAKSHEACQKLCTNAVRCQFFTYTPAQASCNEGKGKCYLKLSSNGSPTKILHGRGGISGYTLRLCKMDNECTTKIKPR
Sequence of Coagulation factor XI (P03951 388-625 limits assumed): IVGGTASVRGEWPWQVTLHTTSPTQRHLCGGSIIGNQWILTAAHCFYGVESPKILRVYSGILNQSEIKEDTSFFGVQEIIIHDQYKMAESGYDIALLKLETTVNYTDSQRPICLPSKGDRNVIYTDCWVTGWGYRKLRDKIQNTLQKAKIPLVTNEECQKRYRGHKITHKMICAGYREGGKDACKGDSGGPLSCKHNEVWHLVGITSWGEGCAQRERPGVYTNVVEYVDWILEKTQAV

Row | Ki (Coagulation factor XI) [nM] | SMILES | other results
1 | 330 | NC[C@H]1CC[C@H](C(=O)NC(Cc2ccccc2)c2cncc(-c3ccccc3)c2)CC1 (mixture of isomers) | –
2 | 936 | NC[C@H]1CC[C@H](C(=O)NC(Cc2ccccc2)c2cccc(-c3ccccc3)c2)CC1 (mixture of isomers) | –
3 | 1060 | NC[C@H]1CC[C@H](C(=O)NC(Cc2ccccc2)c2cc(-c3ccccc3)c[n+]([O-])c2)CC1 (mixture of isomers) | –
4 | 42 | NC[C@H]1CC[C@H](C(=O)NC(Cc2ccccc2)c2cccc(-c3ccc4c(N)n[nH]c4c3)c2)CC1 (mixture of isomers) | 2aPTT (Plasma): >40 µM
5 | 206 | NC[C@H]1CC[C@H](C(=O)NC(Cc2ccccc2)c2cc(-c3ccccc3)cc(Cl)n2)CC1 (mixture of isomers) | –
6 | 377 | NC[C@H]1CC[C@H](C(=O)NC(Cc2ccccc2)c2cc(-c3ccccc3)ccn2)CC1 (mixture of isomers) | –
7 | 11400 | NC[C@H]1CC[C@H](C(=O)N[C@@H](Cc2ccccc2)c2nccc(-c3ccccc3)n2)CC1 | –
8 | 227 | NC[C@H]1CC[C@H](C(=O)NC(Cc2ccccc2)c2cc(-c3ccccc3)cc(N)n2)CC1 (mixture of isomers) | –
9 | 30200 | NC[C@H]1CC[C@H](C(=O)NC(Cc2ccccc2)c2cccc(-c3ccccc3)n2)CC1 (mixture of isomers) | –
10 | 479 | Cn1c(C(Cc2ccccc2)NC(=O)[C@H]2CC[C@H](CN)CC2)cc(-c2ccccc2)cc1=O (mixture of isomers) | –
11 | 8.4 | NC[C@H]1CC[C@H](C(=O)N[C@@H](Cc2ccccc2)c2cc(-c3ccc4c(N)n[nH]c4c3)ccn2)CC1 | Ki (Prothrombin): > 12.6 µM; Ki (Coagulation factor VII): > 10.9 µM; Ki [1]: > 14.1 µM; Ki [2]: > 21.9 µM; Ki (Trypsin): 64 nM; Ki (Plasminogen): > 22.1 µM; Ki [3]: > 21.4 µM; Ki (Coagulation factor IX): > 34.9 µM; Ki [4]: > 20.8 µM; Ki (Plasma kallikrein): 24 nM; Ki (Coagulation factor X): > 9 µM; 2aPTT (Plasma): 4.5 µM
12 | 113 | NC[C@H]1CC[C@H](C(=O)NC(Cc2ccccc2)c2cc(-c3ccccc3)cc(O)n2)CC1 (mixture of isomers) | –
13 | 1070 | NC[C@H]1CC[C@H](C(=O)N[C@H](Cc2ccccc2)c2cc(-c3ccc4c(N)n[nH]c4c3)ccn2)CC1 | –
14 | 12 | NC[C@H]1CC[C@H](C(=O)N[C@@H](Cc2ccccc2)c2nc(-c3ccccc3)c(Cl)[nH]2)CC1 | –
15 | 13 | NC[C@H]1CC[C@H](C(=O)NC(Cc2ccccc2)c2cc(-c3ccc4c(N)n[nH]c4c3)ccn2)CC1 (mixture of isomers) | 2aPTT (Plasma): 6 µM
16 | 433 | NC[C@H]1CC[C@H](C(=O)NC(Cc2ccccc2)c2cc(-c3ccccc3)c(F)cn2)CC1 (mixture of isomers) | –
17 | 320 | NC[C@H]1CC[C@H](C(=O)NC(Cc2ccccc2)c2ccnc(-c3ccccc3)c2)CC1 (mixture of isomers) | –
18 | 3.7 | NC[C@H]1CC[C@H](C(=O)NC(Cc2ccccc2)c2cc(-c3ccc4c(N)n[nH]c4c3)cc(=O)[nH]2)CC1 (mixture of isomers) | 2aPTT (Plasma): 2.5 µM
19 | 3.2 | NC[C@H]1CC[C@H](C(=O)N[C@@H](Cc2ccccc2)c2nc(-c3ccc4c(N)n[nH]c4c3)c[nH]2)CC1 | 2aPTT (Plasma): 3 µM
20 | 331 | NC[C@H]1CC[C@H](C(=O)NC(Cc2ccccc2)c2cc(-c3ccccc3)ncn2)CC1 (mixture of isomers) | –
21 | 21 | NC[C@H]1CC[C@H](C(=O)N[C@@H](Cc2ccccc2)c2cccc(-c3ccc4c(N)n[nH]c4c3)c2)CC1 | 2aPTT (Plasma): 37 µM
22 | 949 | COc1cc(-c2ccccc2)cc(C(Cc2ccccc2)NC(=O)[C@H]2CC[C@H](CN)CC2)n1 (mixture of isomers) | –
23 | 1690 | NC[C@H]1CC[C@H](C(=O)NC(Cc2ccccc2)c2cc(-c3ccccc3)cc[n+]2[O-])CC1 (mixture of isomers) | –
24 | 6160 | NC[C@H]1CC[C@H](C(=O)N[C@H](Cc2ccccc2)c2cccc(-c3ccc4c(N)n[nH]c4c3)c2)CC1 | –
25 | 2530 | NC[C@H]1CC[C@H](C(=O)NC(Cc2ccccc2)c2cc[n+]([O-])c(-c3ccccc3)c2)CC1 (mixture of isomers) | –
26 | 860 | CNc1cc(-c2ccccc2)cc(C(Cc2ccccc2)NC(=O)[C@H]2CC[C@H](CN)CC2)n1 (mixture of isomers) | –
